Bioassay records from PubChem.
INS promoter act: TRM-6 insulin promoter activation | TRM-6 cells (human fetal islet line), insulin promoter eGFP reporter, imaging; plate-scaled: unstimulated 0, stimulated control 100 | activation, % at 2 µM | 0.81% of 130,000 active | AID 1296;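 active means activation at 2 µM above a set limit, confirmed on inspection of the cell images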;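 further: share of cells whose green reporter signal exceeds an intensity cutoff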
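System – TRM-6 insulin promoter–eGFP reporter cells · Probe or stimulus – 0.75 µM tamoxifen as reporter inducer · Dosing – single-point 2 µM compound dose · Incubation – tamoxifen pre-incubation 15 h overnight, then compound exposure 48 h at 37 °C · Measured by – fixed-cell fluorescence microscopy, eGFP plus Hoechst · Evaluation – percent GFP-positive cells normalized to per-plate controls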
Starred values were filed as active, the others as inactive. Only a selection was taken, and hits are over-represented in it overall.

SMILES	INS promoter act
Cc1oc(-c2ccccc2Cl)nc1CSc1nc2c(c(=O)[nH]1)CCC2	-7
Cc1c(C#N)c2ccccc2n1CC(=O)NCC1CCCO1 (centres undefined)	7
CCCC(=O)C1=C(O)C(C(=O)OC)C(C)(C)CC1=NC(C)C (centres undefined)	480*
CCOC(=O)C1(Cc2ccc(Cl)cc2)CCN(C(=O)c2sc(C)nc2C)CC1	-9
CCCCN(C)C(=O)c1sc2ncn(CC)c(=O)c2c1C	-9
COCCCN(C(=O)Nc1cccc(Cl)c1)C(C)c1ccccn1 (centres undefined)	642*
COc1ccc(CC(=O)Nc2c3c(nn2-c2ccccc2C)CS(=O)C3)cc1 (centres undefined)	456*
COc1ccc(CCNC(=O)CN2CCC(C)CC2)cc1OC	-5
O=C(CSCc1ccc(Cl)cc1)NCC1CCCO1 (centres undefined)	9
O=[N+]([O-])c1cc(S(=O)(=O)NC2=NCCCCC2)ccc1NCC1CCCCC1	9
CC(O)C(NS(=O)(=O)c1ccc(Cl)cc1)C(=O)OCC(=O)N1CCN(c2ccccc2)CC1 (centres undefined)	6
OCCNc1nc(SCc2ccccc2)nc2sc3c(c12)CCC3	-9
Cc1ccc(N2C(=O)c3ccc(C(=O)N4CCOCC4)cc3C2=O)cc1C	-91
O=C(NCCN1CCCCCC1)c1ccc(N2CCCC2=O)cc1	-9
Cc1cccc(-c2nc(CN3CCCC(C(=O)NC4CCC(C)CC4)C3)c(C)o2)c1 (centres undefined)	136*
CCCNc1cc(C)c(C#N)c2nc3ccccc3n12	381
CC1=C(C(=O)OCc2ccccc2)C(c2cccnc2)n2nnnc2N1 (centres undefined)	-3
O=C1c2ccccc2C(=O)c2c1oc(C(F)(F)F)c2C(=O)c1ccccc1	0
O=C(NC12CC3CC(CC(C3)C1)C2)c1ccc(-c2ccccc2Cl)o1	219*
O=C(c1cc2sccc2n1Cc1ccccc1)N1CCc2ccccc21	0
C/C(Nc1ccccc1)=C(/C#N)C(N)=O	0
O=C(O)c1sc2cccc(Cl)c2c1Cl	-4
CC(C)(C)c1ccc(/C=C/C(=O)Nc2nncs2)cc1	0
FC(F)(F)c1cccc(N2CCN(CC3CC4C=CC3C4)CC2)c1 (centres undefined)	-8
O=C(c1c(F)c(F)c(F)c(F)c1F)N1CCN(c2cccc(C(F)(F)F)c2)CC1	0
SMILES	INS promoter act
CS(=O)(=O)c1ccc(C(=O)N2CCN(Cc3ccccc3)CC2)cc1	0
Clc1ccc(-c2nc(Cc3ccccc3)no2)cc1	84*
S=C(c1ccc(-c2ccc(Cl)cc2)o1)N1CCCCC1	7
COc1ccc(OC)c(/C=N/NC(=O)CCCC(=O)Nc2cccc(Br)c2)c1	7
C=CCC1(NC(C)c2ccccc2)CCCCC1 (centres undefined)	-3
O=[N+]([O-])c1cccc(-c2nc(NCc3ccccc3)c3ccccc3n2)c1	322*
Cc1cc(C)c(OCCN2C(=O)NC(C)(C)C2=O)c(Cl)c1	8
O=C(/C=C/c1ccc(OCCCF)cc1)NCc1ccc(Cl)cc1	223*
COc1ccccc1NC(=O)C1=C(C)Nc2nnnn2C1c1ccncc1 (centres undefined)	-8
Cc1cc(=O)oc(C)c1C(=O)NCc1c(F)cc(F)cc1F	136*
O=C(O)CCn1nnc(-c2cccs2)n1	0
Cc1ccc(-n2nnnc2SC(C)C(=O)NCC(=O)Nc2ccc(F)c(F)c2F)c(C)c1 (centres undefined)	0
O=C(c1ccco1)N1CCN(C(c2ccc(F)cc2)c2nnnn2Cc2cccs2)CC1 (centres undefined)	-10
CCOc1ccc(NC(=S)NCC(c2cccnc2)N2CCOCC2)cc1 (centres undefined)	-7
O=C(Nc1cccc2oc(=O)ccc12)c1ccc([N+](=O)[O-])cc1[N+](=O)[O-]	0
O=C(CCC(=O)N1CCc2ccccc21)N1CCc2ccccc21	569*
COc1cc(/C=N/NC(=O)c2cccc([N+](=O)[O-])c2)ccc1OCc1ccccc1	45
COC(=O)c1ccc(Oc2coc3cc(OCc4ccc([N+](=O)[O-])cc4)ccc3c2=O)cc1	3
CCOc1ccc(C2CC(=O)n3nc(C45CC6CC(CC(C6)C4)C5)nc3S2)cc1OC (centres undefined)	-7
CN(Cc1nc(-c2ccncc2)no1)S(=O)(=O)c1ccccc1	24
COC(=O)c1sc(NC(=O)C2CCCO2)c(C(=O)OC)c1C (centres undefined)	428*
CCOCCCNC(=O)c1ccc(CS(=O)(=O)Cc2ccc(C)cc2)o1	0
CCOc1ccc(C=NC23CN4CN(CN(C4)C2)C3)cc1	191*
Cc1nnc(NC(=O)c2cccc(S(=O)(=O)N3CCOCC3)c2)s1	-6
Cc1ccc(C(=O)NC(=S)Nc2ccccc2N2CCCC2)cc1[N+](=O)[O-]	0
SMILES	INS promoter act
CCCCN(CCCC)S(=O)(=O)c1ccc(NC(=O)CN2CCOCC2)cc1	6
Cc1sc2nc(CN3CCCCC3)nc(Nc3ccc4c(c3)OCCO4)c2c1C	0
CC(C)c1cc(NCC2CCCO2)n2c(nc3ccccc32)c1C#N (centres undefined)	79*
CCN(CC)CCn1cnc2c([nH]c3cccc(OC)c32)c1=O	-10
CCOc1ncccc1C(=O)N1CCN(Cc2ccc3c(c2)OCO3)CC1	7
Cc1ccc(NC(=O)CSCC(=O)Nc2ccc(N3CCOCC3)c(Cl)c2)cc1	0
CCOc1cc(CNCCO)cc(Br)c1OCc1ccc(Cl)cc1Cl	8
COc1ccc(CCc2nc(C)ccc2O)cc1	-89
CC1CCCC(NC(=O)Nc2cccs2)C1C (centres undefined)	9
CCOc1ccccc1C(=O)n1nc(C)cc1C	3
CCN(CC)CCCN1C(=O)c2oc3ccccc3c(=O)c2C1c1cccs1 (centres undefined)	7
COc1cccc(-c2csc3nc[nH]c(=O)c23)c1	-89
CCOC(=O)CNC(=O)C(Cc1ccccc1)NS(=O)(=O)c1cccs1 (centres undefined)	106
COc1cc2c(cc1NC(=O)COc1ccc3ccccc3c1)oc1ccccc12	-7
CCOC(=O)c1cc2sc(C)cc2n1CC(=O)NCc1ccc(F)cc1	-82
Cc1ccc(Nc2nc(N)c([N+](=O)[O-])c(N3CCC(C)CC3)n2)cc1C	529*
C/C(=N\NC(=O)c1ccc(Cl)c(S(=O)(=O)Nc2ccccc2Cl)c1)c1ccncc1	6
O=C(COC(=O)CCNS(=O)(=O)c1ccc2c(c1)OCCO2)NC1CCCc2ccccc21 (centres undefined)	9
CC1(C(=O)NCc2cccnc2)CCC(=O)N1Cc1cccs1 (centres undefined)	-62
CCn1c(Cc2ccccc2)nnc1SCC(=O)Nc1ccc(N2CCOCC2)c(Cl)c1	377
O=C(COc1ccc(Cl)cc1Cl)NNC(=S)NCc1ccco1	167
COc1cc(Cl)ccc1NC(=O)COc1ccccc1C(=O)N1CCN(c2ccc(O)cc2)CC1	-79
Cn1cc(Cl)c(C(=O)NNC(=S)NC2CCCCC2)n1	492*
CC(=O)Nc1cc(Cl)ccc1OS(=O)(=O)c1ccc(C)cc1	-6
COc1cc(NC(=O)CS(=O)(=O)c2ccccc2)cc(OC)c1OC	381
CCC1=NN(C(=O)c2cccnc2)C(O)(C(F)(F)F)C1 (centres undefined)	-7
CCN(CC)C(=O)CSc1nnc(-c2ccco2)o1	500*
COc1cc2c(cc1OC)C(=S)NC(C)(C)C2	-7
N#Cc1cccc(NC(=S)Nc2ccccc2)c1	-6
COC(=O)c1ccccc1N1C(=O)C2C(C1=O)C1C=CC2C12CC2 (centres undefined)	164*
